Results from ChEMBL document CHEMBL1121509, “Metabolic N-hydroxylation. Use of substituent variation to modulate the in vitro bioactivation of 4-acetamidostilbenes” (J Med Chem, 1980).

How the values were obtained:
Assay type in all cases: ADME
Conditions in all cases: microsomes
[1] = Compound was evaluated for the kinetic constant (Vmax) for the microsomal oxidation (hydroxamic acid metabolite)
[2] = Compound was evaluated for the apparent kinetic constant (Km) for the microsomal oxidation (hydroxamic acid metabolite)
[3] = Selectivity ratio of Vmax and Km for microsomal oxidation (hydroxamic acid metabolite)
Summary of the method: (§1)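 V/K computed as Vmax/Km, an apparent first-order rate constant […], from Wilkinson-fitted kinetic constants of 10-min, 37 °C liver microsomal incubations with NADPH-generating system and paraoxon; metabolites quantified by TLC and dual-label (¹⁴C/³H) radiochemical assay.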

[4] = Compound was evaluated for the kinetic constant (Vmax) for the microsomal oxidation (hydroxymethyl metabolite); Values are pmol(1/mg of microsomal protein)min
[5] = Selectivity ratio of Vmax and Km for microsomal oxidation; summary of the method: as §1
[6] = Compound was evaluated for the apparent kinetic constant (Km) for the microsomal oxidation (hydroxymethyl metabolite)
[7] = Compound was evaluated for the apparent kinetic constant (Km) for the microsomal oxidation (4'-hydroxy metabolite)
[8] = Compound was evaluated for the kinetic constant (Vmax) for the microsomal oxidation (4'-hydroxy metabolite); Values are pmol(1/mg of microsomal protein)min
[9] = Compound was evaluated for the kinetic constant (Vmax) for the microsomal oxidation (hydroxamic acid metabolite); Values are pmol(1/mg of microsomal protein)min; design: unit: pmol/min/mg protein
[10] = Selectivity ratio of Vmax and Km for microsomal oxidation (4'-hydroxy metabolite); summary of the method: as §1
[11] = Compound was evaluated for the apparent kinetic constant (Km) for the microsomal oxidation (glycolamide metabolite)
[12] = Compound was evaluated for the kinetic constant (Vmax) for the microsomal oxidation (glycolamide metabolite); Values are pmol(1/mg of microsomal protein)min
[13] = Selectivity ratio of Vmax and Km for microsomal oxidation (glycolamide metabolite); summary of the method: as §1
[14] = Compound was evaluated for the kinetic constant (Vmax) for the microsomal oxidation (omega-1 hydroxy metabolite); Values are pmol(1/mg of microsomal protein)min
[15] = Compound was evaluated for the apparent kinetic constant (Km) for the microsomal oxidation (omega-1 hydroxy metabolite)
[16] = Selectivity ratio of Vmax and Km for microsomal oxidation (omega-1 hydroxy metabolite); summary of the method: as §1

SMILES | Km [2] | Vmax [9] | Ratio [3] | Ratio [5] | further results
CC(=O)Nc1ccc(/C=C/c2ccc(C(C)(C)C)cc2)cc1 | – | – | – | 12.54 | Vmax [4]: 1129; Km [6]: 90 µM
CC(=O)Nc1ccc(/C=C/c2ccccc2)cc1 | 2800 µM | 2767 | 0.99 | – | Km [7]: 500 µM; Vmax [8]: 467; Ratio [10]: 0.93
CC(=O)Nc1ccc(/C=C/c2ccc(C#N)cc2)cc1 | 310 µM | 677 | – | 2.18 | –
CC(=O)Nc1ccc(/C=C/c2ccc(Br)cc2)cc1 | 1900 µM | 457 | – | 0.24 | –

The next lines start with results.

Km [2] | Vmax [9] | SMILES | Ratio [3] | Ratio [5] | further results
60 µM | – | CC(=O)Nc1ccc(/C=C/c2ccc(C)cc2)cc1 | 4.05 | – | Vmax [1]: 243
3300 µM | 98 | CC(=O)Nc1ccc(/C=C/c2ccc(Cl)cc2)cc1 | 0.03 | – | Km [11]: 3500 µM; Vmax [12]: 17; Ratio [13]: 0.005
2900 µM | 88 | CC(=O)Nc1ccc(/C=C/c2ccc(F)cc2)cc1 | 0.03 | – | Km [11]: 3300 µM; Vmax [12]: 27; Ratio [13]: 0.008
1200 µM | 330 | CCCCOc1ccc(/C=C/c2ccc(NC(C)=O)cc2)cc1 | 0.28 | – | Vmax [14]: 530; Km [15]: 1100 µM; Ratio [16]: 0.48
